Calls of active or inactive are those of the source.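 Rule for the calls, unless noted: active = inhibition of the reporter signal at or above 50%; inactive = inhibition below 50%.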
How the values were obtained:
[1] = inhibitors of TNFa-induced NFkB p65 translocation, primary screen, imaging, HUVEC, MLSMR starter and 10KST1 sets (AID 438;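 active = inhibition above 20% together with a positive visual image hit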;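 note: compound added about 3h40 before a 20 min TNFalpha stimulation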;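 for inhibition: signal is the nuclear over cytoplasmic p65 intensity ratio per well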); conditions: HUVEC TNFa-induced p65 nuclear translocation; cell count: measured here: nuclei count (cytotoxicity indicator), at 2.08 µM; inhibition: at 2 µM, stronger effect = higher value, 0% TNFa-plus-vehicle, 100% no-TNFa wells
[2] = inhibitors of mutant huntingtin aggregation, primary screen, imaging, exon1htt(103Q)mCFP cells, high-content imaging (AID 483;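 active = visual image review flags a hit and inhibition of aggregation exceeds 20%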;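 note: compound exposure lasted 3 days before fixation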;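 for nuclei count: percent of the per-plate median nuclei count of sample wells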); conditions: exon1htt(103Q)mCFP cell line, aggregate imaging, at 2 µM; inhibition of aggregation: stronger effect = higher value; nuclei count: measured here: cell count, toxicity
[3] = inhibitors of E-selectin induction by TNFa, primary screen, imaging, HUVEC, immunofluorescence, MLSMR starter and 10KST1 sets (AID 487;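 active = visually confirmed hit in the image check and inhibition above 20%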;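 for inhibition: signal is fraction of cell area covered by stained E-selectin grains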;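 for nuclei count: 100% = median nuclei count of all wells on the same plate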); conditions: HUVEC TNFalpha-induced E-selectin immunofluorescence imaging, at 2 µM; inhibition: stronger effect = higher value; nuclei count: measured here: cell number, toxicity
[4] = biological target: Voltage-gated potassium channel subunit beta-2 (Rattus norvegicus) (UniProt P62483); assay: KvBeta enzyme negative modulators, primary screen, biochemical, NADPH fluorescence (AID 622;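 active = fluorescence slope higher than the sample average by over 3 SD, cut at about -0.22 in these data, passing the limit was not always enough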;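 note: slope of raw intensity against log time taken from 70 to 1610 s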); conditions: recombinant KvBeta, 4-cyanobenzaldehyde reduction, at 10 µM, stronger effect = higher value
[5] = biological target: Voltage-gated potassium channel subunit beta-2 (Rattus norvegicus) (UniProt P62483); assay: KvBeta positive modulators, primary screen, biochemical, NADPH fluorescence (AID 623;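 active = NADPH fluorescence slope more negative than the mean of all samples by about 3 SD, 99.7% confidence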;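 note: fluorescence intensity change per second fitted from 20 to 320 s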); conditions: Recombinant KvBeta, NADPH fluorescence decrease slope, 10 min; at 10 µM; stronger effect = lower value
[6] = biological target: Muscarinic acetylcholine receptor M4 (Homo sapiens) (UniProt P08173); assay: compounds altering M4/GIRK thallium flux, either direction, primary screen, M4 allosteric agonist project, cell-based, HEK293 M4/GIRK, BTC-AM (AID 625;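 active = fluorescence slope after compound addition differing from the mean of all tested samples at 99.7% confidence, mostly higher but some lower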;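 note: thallium influx through GIRK channels coupled to M4 in HEK293 cells with BTC-AM dye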); conditions: at 10 µM, actives lie on both sides
Method in brief: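 Assay system: HEK293 cells with M4 receptor and GIRK channels / Controls: carbachol and DMSO controls / Schedule: 1 h dye loading, 2 min kinetic read / Technique: kinetic fluorescence with BTC-AM dye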

[7] = inhibitors of Sendai virus-induced IRF3 signaling, primary screen, TLR/RLR signaling modifier project, cell-based, Sendai virus stimulus, luciferase, 10K MLSCN set (AID 602276;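 active = inhibition at or above 50% at 10 µM; inactive = inhibition below 50%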;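 note: firefly luciferase from ISG56 promoter only with Renilla not read in this screen; 0% = Sendai virus plus DMSO and 100% = medium plus DMSO without virus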); conditions: HEK293 RL24 IRF3 luciferase reporter, at 10 µM, stronger effect = higher value
[8] = inhibitors of poly I:C-induced TLR3 signaling, primary screen, cell-based, poly I:C stimulus, luciferase, 10K MLSCN set (AID 602277); conditions: HEK293-TLR3 RL24 IRF3 luciferase reporter, at 10 µM, stronger effect = higher value

Chain of Muscarinic acetylcholine receptor M4 (Homo sapiens) (P08173 whole entry, looked up): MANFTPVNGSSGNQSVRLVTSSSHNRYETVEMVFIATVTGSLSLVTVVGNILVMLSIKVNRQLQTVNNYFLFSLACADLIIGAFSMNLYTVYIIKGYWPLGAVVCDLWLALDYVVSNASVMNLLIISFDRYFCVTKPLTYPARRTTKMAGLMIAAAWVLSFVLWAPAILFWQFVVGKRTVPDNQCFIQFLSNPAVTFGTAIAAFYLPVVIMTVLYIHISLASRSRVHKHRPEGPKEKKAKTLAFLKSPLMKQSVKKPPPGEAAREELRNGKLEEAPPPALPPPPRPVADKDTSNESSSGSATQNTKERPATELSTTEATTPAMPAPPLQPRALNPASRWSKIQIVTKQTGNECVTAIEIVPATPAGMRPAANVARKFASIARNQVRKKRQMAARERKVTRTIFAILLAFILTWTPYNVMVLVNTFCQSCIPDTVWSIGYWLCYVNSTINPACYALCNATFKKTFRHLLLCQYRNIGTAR
Chain of Voltage-gated potassium channel subunit beta-2 (Rattus norvegicus) (P62483 whole entry, looked up): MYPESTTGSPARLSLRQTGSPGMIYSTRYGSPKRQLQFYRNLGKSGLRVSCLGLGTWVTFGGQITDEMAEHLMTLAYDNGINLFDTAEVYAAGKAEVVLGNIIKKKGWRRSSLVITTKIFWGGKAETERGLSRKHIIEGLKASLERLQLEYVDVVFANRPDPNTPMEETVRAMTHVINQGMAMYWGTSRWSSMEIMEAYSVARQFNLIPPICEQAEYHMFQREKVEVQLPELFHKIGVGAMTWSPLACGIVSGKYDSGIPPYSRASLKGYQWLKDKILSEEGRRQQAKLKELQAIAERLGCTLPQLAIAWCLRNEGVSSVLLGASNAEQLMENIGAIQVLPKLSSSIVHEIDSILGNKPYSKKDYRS

SMILES | cell count [1] | inhibition [1] | inhibition of aggregation [2] | nuclei count [2] [%] | inhibition [3] | nuclei count [3] [%] | fluorescence slope [4] | NADPH fluorescence slope [5] | fluorescence slope [6] | inhibition [7] | inhibition [8]
Cn1c(Cc2csc(N)n2)nnc1SCC(=O)NCc1ccccc1 | 447 | 7.3% (inactive) | 9.5% (inactive) | 95.3 | -12.6% (inactive) | 118 | -0.58 (inactive) | -9.4e-06 (inactive) | 0.00622 (inactive) | -2.1% (inactive) | 13.3% (inactive)
O=C(NCCC1=CCCCC1)C1CCN(S(=O)(=O)c2cccc3nsnc23)CC1 | 609 | 7.7% (inactive) | 4.8% (inactive) | 94.6 | -41.8% (inactive) | 126 | -0.443 (inactive) | -6e-05 (inactive) | 0.0046 (inactive) | 13.1% (inactive) | 26.5% (inactive)
O=C(NCCCN1CCN(CCCNC(=O)c2ccc(F)cc2)CC1)c1ccc(F)cc1 | 364 | -1.1% (inactive) | -1.8% (inactive) | 109 | 4.2% (inactive) | 102 | -0.528 (inactive) | 1.1e-05 (inactive) | 0.00616 (inactive) | 14.8% (inactive) | 23.9% (inactive)
CCCc1cc(-c2n[nH]c(C)c2-c2ccc(C(=O)OCC)o2)c(O)cc1O | 651 | 2% (inactive) | -2.2% (inactive) | 88.5 | -35.2% (inactive) | 113 | -0.571 (inactive) | -2e-05 (inactive) | 0.00514 (inactive) | 12.8% (inactive) | 17.9% (inactive)
O=c1c2c3c(sc2n2cnnc2n1CCc1ccccc1)CCCC3 | 660 | -1.4% (inactive) | 3.7% (inactive) | 99.9 | -171% (inactive) | 130 | -0.543 (inactive) | -2.6e-05 (inactive) | 0.00413 (inactive) | 2.46% (inactive) | 2.39% (inactive)
Cc1n[nH]c(C)c1S(=O)(=O)N1CCCCCC1 | 355 | 1.8% (inactive) | -0.3% (inactive) | 99.2 | -12.3% (inactive) | 110 | -0.488 (inactive) | 1.3e-05 (inactive) | 0.00614 (inactive) | 1.38% (inactive) | 25% (inactive)
CCOc1ccccc1-c1nc(-c2ccc(NC(=O)Cc3ccccc3OC)cc2)no1 | 484 | -5% (inactive) | -2.4% (inactive) | 87.4 | -54.6% (inactive) | 111 | -0.527 (inactive) | -3.1e-05 (inactive) | 0.0078 (inactive) | -18.2% (inactive) | -34.8% (inactive)
COc1ccc(-c2ccc(CCC(=O)O)n2NC(=O)c2cccs2)cc1 | 645 | -3.5% (inactive) | -1.9% (inactive) | 108 | -35.1% (inactive) | 131 | -0.464 (inactive) | -3.6e-05 (inactive) | 0.00607 (inactive) | 2.14% (inactive) | 42.4% (inactive)
Cc1cc(NC(=O)C2CCCC2)nc2c1c(=O)oc1ccccc12 | 601 | -3.4% (inactive) | 12.4% (inactive) | 98.2 | -16.3% (inactive) | 106 | -0.578 (inactive) | -4.4e-05 (inactive) | 0.00687 (inactive) | 7.38% (inactive) | 9.88% (inactive)
O=S1(=O)C=CC(Nc2cccc(Cl)c2)C1 (stereo not drawn) | 682 | -1% (inactive) | -6.1% (inactive) | 97.2 | -7.5% (inactive) | 98.1 | -0.447 (inactive) | -6.1e-05 (inactive) | 0.0065 (inactive) | 22.9% (inactive) | 30.3% (inactive)
CC1(C)OC(=O)C(=CNc2ccccc2)C(=O)O1 | 548 | 9.4% (inactive) | -4.1% (inactive) | 108 | 54.3% (inactive) | 102 | -0.617 (inactive) | -1.8e-06 (inactive) | 0.00548 (inactive) | -10% (inactive) | 99% (active)
CC1CCN(CC(O)COC2CCC(C(C)(C)C)CC2)CC1 (stereo not drawn) | 719 | -6.8% (inactive) | 1.9% (inactive) | 118 | -11.7% (inactive) | 111 | -0.453 (inactive) | -0.000251 (inactive) | 0.00347 (inactive) | 6.5% (inactive) | -5.56% (inactive)
CCC(=O)c1ccc(OCCN2CCOCC2)cc1 | 387 | -5.3% (inactive) | -1.8% (inactive) | 107 | -104% (inactive) | 120 | -0.566 (inactive) | -4.5e-05 (inactive) | 0.00623 (inactive) | 6.75% (inactive) | 7.43% (inactive)
CCC1(CC)NC(=O)NC1=O | 665 | 2.2% (inactive) | -5.3% (inactive) | 89.9 | 12.8% (inactive) | 106 | -0.588 (inactive) | -8.1e-05 (inactive) | 0.00419 (inactive) | 16.7% (inactive) | 8.56% (inactive)
Cc1[nH]nc2c1C1(CCN(C(=O)c3ccccc3)CC1)C(C#N)=C(N)O2 | 316 | -17% (inactive) | 22.6% (inactive) | 74.8 | 23.5% (inactive) | 114 | -0.598 (inactive) | -2.2e-06 (inactive) | 0.00593 (inactive) | 26.8% (inactive) | 32.8% (inactive)
CN1CCc2nc(SCC(=O)Nc3ccc(F)cc3)c(C#N)cc2C1 | 646 | -14.8% (inactive) | -16.9% (inactive) | 101 | -75.1% (inactive) | 101 | -0.456 (inactive) | 0.000133 (inactive) | 0.00558 (inactive) | -24.5% (inactive) | -52.9% (inactive)
Cc1nc(CNS(=O)(=O)c2cc(C)c(C)cc2C)cs1 | 331 | 6.3% (inactive) | -7.4% (inactive) | 109 | -13.2% (inactive) | 107 | -0.329 (inactive) | -5.1e-05 (inactive) | 0.00703 (inactive) | 9.82% (inactive) | 10.7% (inactive)
CCn1c(Cc2ccccc2)nnc1SCC(=O)Nc1nc2ccccc2s1 | 741 | -0.5% (inactive) | -25.5% (inactive) | 115 | -24.9% (inactive) | 97.6 | -0.469 (inactive) | -4.8e-05 (inactive) | 0.00499 (inactive) | 18.4% (inactive) | 17.4% (inactive)
c1ccc(-c2noc(C34CC5CC(CC(C5)C3)C4)n2)nc1 | 362 | 10.2% (inactive) | 17.1% (inactive) | 98.3 | -53.7% (inactive) | 102 | -0.554 (inactive) | -0.00016 (inactive) | 0.00439 (inactive) | -32.9% (inactive) | -64.6% (inactive)
CCOC(=O)N1CCC2(CC1)CC(=O)c1c(ccc3oc(C(=O)O)c(C)c13)O2 | 313 | -4.1% (inactive) | -17.7% (inactive) | 99 | -83.8% (inactive) | 105 | -0.413 (inactive) | -1.7e-05 (inactive) | 0.00564 (inactive) | 0.598% (inactive) | 11.3% (inactive)
CCC(=O)Nc1ccc(NC(=O)CSc2nnnn2C(C)C)cc1 | 667 | -8.1% (inactive) | -6% (inactive) | 74.9 | -74.4% (inactive) | 129 | -0.461 (inactive) | -4.3e-05 (inactive) | 0.00465 (inactive) | 14.9% (inactive) | 16.2% (inactive)
CCOC(=O)C1=C(CC)Nc2ccccc2N=C1NC(=O)Cn1cnc2ccccc2c1=O | 529 | 6.3% (inactive) | 6.9% (inactive) | 117 | -28.7% (inactive) | 123 | -0.534 (inactive) | -4.1e-05 (inactive) | 0.00608 (inactive) | 10.4% (inactive) | 20% (inactive)
CN=C(C)C1=C(O)C(C(=O)OC)C(C)(C)CC1=O (stereo not drawn) | 506 | 5% (inactive) | -7.4% (inactive) | 108 | -187% (inactive) | 122 | -0.54 (inactive) | -0.00011 (inactive) | 0.00531 (inactive) | 16.6% (inactive) | 16.6% (inactive)
COc1ccc(OC)c(NC(=O)CCN2CCN(c3ccccc3F)CC2)c1 | 529 | 10.1% (inactive) | 10.6% (inactive) | 81.2 | -63.8% (inactive) | 101 | -0.54 (inactive) | -3.3e-05 (inactive) | 0.00417 (inactive) | 1.17% (inactive) | 0.616% (inactive)
COCCNC(=O)CSc1nc(-c2ccc(OC)c(OC)c2)cc(C(F)(F)F)n1 | 430 | 3.4% (inactive) | -8.2% (inactive) | 104 | -34.3% (inactive) | 115 | -0.445 (inactive) | -0.000127 (inactive) | 0.00332 (inactive) | 17.7% (inactive) | 14.6% (inactive)
CCN(C(=O)c1cc2cc3ccc(C)cc3nc2o1)c1ccc(OC)cc1 | 225 | -1.3% (inactive) | 0.1% (inactive) | 107 | -11% (inactive) | 106 | -0.431 (inactive) | -1.6e-05 (inactive) | 0.00704 (inactive) | -25.1% (inactive) | -79.8% (inactive)
O=C(COc1ccc(Cl)cc1)Nc1nc(-c2cccs2)cs1 | 718 | -6.1% (inactive) | -1.6% (inactive) | 110 | -32.4% (inactive) | 114 | -0.567 (inactive) | 2.5e-05 (inactive) | 0.00605 (inactive) | 1.13% (inactive) | 0.877% (inactive)
CN(C)C(CNc1nnnn1-c1ccccc1)c1ccco1 (stereo not drawn) | 632 | -7.3% (inactive) | -11.4% (inactive) | 96 | -23.9% (inactive) | 116 | -0.584 (inactive) | 4.2e-06 (inactive) | 0.00677 (inactive) | 8.59% (inactive) | 19.2% (inactive)

Reference: PubChem BioAssay
